From ChEMBL document CHEMBL1149264, “Discovery of novel phenolic antioxidants as inhibitors of vascular cell adhesion molecule-1 expression for use in chronic inflammatory diseases” (J Med Chem, 2004)
Activity calls are given as the source filed them. No cut-off for these calls is given here.

Columns and labels:
Mus musculus [1] = experiment: Inhibition of mBSA-induced paw-swelling in DTH BALB/c mouse model at 50 mg/kg, sc; format: functional; settings: route subcutaneous
Procedure, shortened: (§1)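 Male BALB/c mice (20-25 g) sensitized on day 0 with intradermal abdominal mBSA (5 mg/mL)/Freund's complete adjuvant 1:1 emulsion. On day 7 challenged with mBSA in the right hind footpad, saline in the left. Compound given s.c. 24 h and 2 h before challenge; cyclosporin A 20 mg/kg as reference. Feet weighed 24 h post-challenge; swelling inhibition relative to vehicle group (100%). ANOVA with Fisher's PLSD.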

[2] = Inhibition of LPS-induced TNFalpha secretion in human PBMN cells by ELISA; format: functional, cell-based
Procedure, shortened: (§2)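 Fresh cryopreserved human PBMCs at 1 million cells/mL in lymphocyte growth media-3 were pretreated with compound for 1 h, then stimulated with LPS 1 μg/mL for a further 2 h with compound present. Secreted TNF-α, IL-6 and IL-1β in conditioned media measured by human ELISA, in duplicate (mean ± SD). Experiments repeated at least three times.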

[3] = Inhibition of TNF-alpha-stimulated VCAM1 expression in endothelial cells; format: functional, cell-based; settings: Homo sapiens, Endothelial cell
[4] = Inhibition of LPS-induced IL6 secretion in human PBMN cells by ELISA; format: functional, cell-based; procedure, shortened: as §2
Mus musculus [5] = experiment: Inhibition of mBSA-induced paw-swelling in DTH BALB/c mouse model at 25 mg/kg, sc; format: functional; settings: route subcutaneous; procedure, shortened: as §1
[6] = Inhibition of LPS-induced IL1-beta secretion in human PBMN cells by ELISA; format: functional, cell-based; procedure, shortened: as §2
Syrian golden hamster [7] = experiment: Effect on HDL level in hypercholesterolemic golden Syrian hamster; format: functional, Mesocricetus auratus; set-up: unit not given here
Procedure, shortened: (§3)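 Male golden Syrian hamsters (110-120 g), housed singly, given compound mixed into powdered chow at 150 mg/kg/d for two weeks. After an overnight fast and ketamine/xylazine i.p. anesthesia, blood was taken by cardiac puncture or abdominal aorta. Plasma was fractionated by FPLC and lipoprotein cholesterol measured enzymatically. Dunnett's test against controls.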

[8] = molecular target: T1, Polyunsaturated fatty acid lipoxygenase ALOX15 (Homo sapiens, UniProt P16050); experiment: Inhibition of 15-lipoxygenase by LMB assay
T1 sequence (P16050 whole entry): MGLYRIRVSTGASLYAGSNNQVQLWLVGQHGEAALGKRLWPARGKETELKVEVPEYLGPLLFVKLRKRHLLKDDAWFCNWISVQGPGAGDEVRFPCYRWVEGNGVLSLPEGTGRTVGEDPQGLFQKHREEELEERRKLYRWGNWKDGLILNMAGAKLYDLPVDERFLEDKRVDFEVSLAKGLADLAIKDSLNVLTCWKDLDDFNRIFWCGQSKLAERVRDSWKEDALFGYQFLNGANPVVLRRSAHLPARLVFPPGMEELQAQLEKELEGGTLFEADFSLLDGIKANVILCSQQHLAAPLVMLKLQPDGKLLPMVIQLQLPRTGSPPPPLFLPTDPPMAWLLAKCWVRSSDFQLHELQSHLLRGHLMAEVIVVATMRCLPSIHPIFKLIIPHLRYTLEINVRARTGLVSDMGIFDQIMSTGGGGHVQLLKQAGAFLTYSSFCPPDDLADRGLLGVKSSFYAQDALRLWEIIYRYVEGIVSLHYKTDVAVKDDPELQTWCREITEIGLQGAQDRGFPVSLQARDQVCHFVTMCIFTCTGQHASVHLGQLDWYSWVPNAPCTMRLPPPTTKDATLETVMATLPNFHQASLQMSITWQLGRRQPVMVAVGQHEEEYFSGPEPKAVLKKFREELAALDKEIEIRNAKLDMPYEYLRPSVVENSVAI

Syrian golden hamster [9] = experiment: Effect on LDL level in hypercholesterolemic golden Syrian hamster; format: functional, Mesocricetus auratus; set-up: unit not given here; procedure, shortened: as §3
Rattus norvegicus [10] = species: Rattus norvegicus; experiment: Inhibition of artheriosclerosis in allograft recipient rat; format: functional, organism-based
Rattus norvegicus [11] = experiment: Inhibition of paw edema in collagen 2-sensitized orally dosed rat model; format: functional, organism-based
PBMN = experiment: Inhibition of LPS-induced IL1-beta secretion in human PBMN cells at 10 uM by ELISA; format: functional, cell-based; procedure, shortened: as §2

CC(C)(Sc1cc(C(C)(C)C)c(O)c(C(C)(C)C)c1)Sc1ccc(C(C)(C)C)c(OC[C@H](O)[C@@H](O)CO)c1C(C)(C)C
inhibition in vivo at 50 mg/kg (Mus musculus [1]): 58% | IC50 [2]: 4 µM | IC50 [3]: 6 µM | IC50 [4]: 1700 nM | inhibition in vivo at 25 mg/kg (Mus musculus [5]): 29% | IC50 [6]: 7.7 µM

CC(C)(Sc1cc(C(C)(C)C)c(O)c(C(C)(C)C)c1)Sc1cc(C(C)(C)C)c(O)c(C(C)(C)C)c1 [PROBUCOL]
IC50 [2]: > 40 µM | IC50 [4]: > 40000 nM | IC50 [6]: > 40 µM

CC(C)(Sc1cc(C(C)(C)C)c(O)c(C(C)(C)C)c1)Sc1ccc(C(C)(C)C)c(OCC(=O)NC(CO)CO)c1C(C)(C)C
IC50 [3]: 6 µM

CC(C)(Sc1cc(C(C)(C)C)c(O)c(C(C)(C)C)c1)Sc1ccc(C(C)(C)C)c(OC/C(N)=N/O)c1C(C)(C)C
IC50 [3]: 26 µM

CC(C)(Sc1cc(C(C)(C)C)c(O)c(C(C)(C)C)c1)Sc1ccc(C(C)(C)C)c(O/C=C/C(=O)O)c1C(C)(C)C
IC50 [3]: 30 µM

CC(C)(Sc1cc(C(C)(C)C)c(O)c(C(C)(C)C)c1)Sc1ccc(C(C)(C)C)c(OC[C@@H](O)[C@@H](O)[C@H](O)[C@@H](O)CO)c1C(C)(C)C
inhibition in vivo at 50 mg/kg (Mus musculus [1]): 58% | Activity (Syrian golden hamster [7]): 94 | IC50 [8]: 12 µM | IC50 [2]: 1.8 µM | IC50 [3]: 15 µM | IC50 [4]: 1000 nM | inhibition in vivo at 25 mg/kg (Mus musculus [5]): 29% | IC50 [6]: 2.2 µM | Activity (Syrian golden hamster [9]): 30

CC(C)(Sc1cc(C(C)(C)C)c(O)c(C(C)(C)C)c1)Sc1cc(C(C)(C)C)c(OCCCC(=O)O)c(C(C)(C)C)c1 [ELSIBUCOL]
IC50 [3]: 11 µM | Activity (Rattus norvegicus [10]): Active

CC(C)(Sc1cc(C(C)(C)C)c(O)c(C(C)(C)C)c1)Sc1ccc(C(C)(C)C)c(OCCCCC(=O)O)c1C(C)(C)C
IC50 [3]: 23 µM

CC(C)(Sc1cc(C(C)(C)C)c(O)c(C(C)(C)C)c1)Sc1ccc(C(C)(C)C)c(OC[C@H]2OC(=O)[C@H](O)[C@@H]2O)c1C(C)(C)C
IC50 [3]: 13 µM

CN(CC(=O)O)C(=O)COc1c(C(C)(C)C)ccc(SC(C)(C)Sc2cc(C(C)(C)C)c(O)c(C(C)(C)C)c2)c1C(C)(C)C
IC50 [3]: 7 µM

CC(C)(Sc1cc(C(C)(C)C)c(O)c(C(C)(C)C)c1)Sc1cc(C(C)(C)C)c(OCC(=O)O)c(C(C)(C)C)c1 [CAMOBUCOL]
Activity (Syrian golden hamster [7]): 86 | IC50 [3]: 10 µM | Activity (Rattus norvegicus [11]): Dose-dependent effect | Activity (Syrian golden hamster [9]): 18

CC(C)(Sc1cc(C(C)(C)C)c(O)c(C(C)(C)C)c1)Sc1ccc(C(C)(C)C)c(OC[C@@H](O)[C@H](O)CO)c1C(C)(C)C
inhibition in vivo at 50 mg/kg (Mus musculus [1]): 58% | IC50 [2]: 3.3 µM | IC50 [3]: 1 µM | IC50 [4]: 1200 nM | inhibition in vivo at 25 mg/kg (Mus musculus [5]): 29% | IC50 [6]: 8 µM

CC(C)(Sc1cc(C(C)(C)C)c(O)c(C(C)(C)C)c1)Sc1ccc(C(C)(C)C)c(OC[C@@H](O)[C@@H](O)[C@@H](O)CO)c1C(C)(C)C
Activity (Syrian golden hamster [7]): 119 | IC50 [3]: 13 µM | Activity (Syrian golden hamster [9]): 338

CC(C)(Sc1cc(C(C)(C)C)c(O)c(C(C)(C)C)c1)Sc1ccc(C(C)(C)C)c(OCC(O)CO)c1C(C)(C)C (centres undefined)
IC50 [3]: 30 µM

CC(C)(Sc1cc(C(C)(C)C)c(O)c(C(C)(C)C)c1)Sc1ccc(C(C)(C)C)c(OC[C@@H](O)[C@@H](O)[C@@H](O)C(=O)O)c1C(C)(C)C
Activity (Syrian golden hamster [7]): 173 | IC50 [3]: 35 µM | Activity (Syrian golden hamster [9]): 175

CC(C)(Sc1cc(C(C)(C)C)c(O)c(C(C)(C)C)c1)Sc1ccc(C(C)(C)C)c(OCCCCO)c1C(C)(C)C
IC50 [3]: 125 µM

CC(C)(Sc1cc(C(C)(C)C)c(O)c(C(C)(C)C)c1)Sc1ccc(C(C)(C)C)c(OCC(=O)NCCC(=O)O)c1C(C)(C)C
IC50 [3]: 6 µM

CC(C)(Sc1cc(C(C)(C)C)c(OCC(=O)O)c(C(C)(C)C)c1)Sc1ccc(C(C)(C)C)c(OCC(=O)O)c1C(C)(C)C
IC50 [8]: > 125 µM | IC50 [2]: > 10 µM | IC50 [3]: > 50 µM | IC50 [4]: > 10000 nM | IC50 [6]: > 10 µM

CC(C)(Sc1cc(C(C)(C)C)c(O)c(C(C)(C)C)c1)Sc1ccc(C(C)(C)C)c(OCC(=O)NCC(=O)O)c1C(C)(C)C
IC50 [3]: 6 µM

CC(=O)O[C@@H]1O[C@H](COc2c(C(C)(C)C)ccc(SC(C)(C)Sc3cc(C(C)(C)C)c(O)c(C(C)(C)C)c3)c2C(C)(C)C)[C@@H](OC(C)=O)[C@H](OC(C)=O)[C@H]1OC(C)=O
IC50 [3]: > 50 µM

CC(C)(Sc1cc(C(C)(C)C)c(O)c(C(C)(C)C)c1)Sc1ccc(C(C)(C)C)c(OCC(O)CNCC(=O)O)c1C(C)(C)C (centres undefined)
Activity (Syrian golden hamster [7]): 146 | IC50 [3]: 16 µM | Activity (Syrian golden hamster [9]): 190

CC(C)(Sc1cc(C(C)(C)C)c(O)c(C(C)(C)C)c1)Sc1ccc(C(C)(C)C)c(OC[C@H]2OC(O)[C@H](O)[C@@H]2O)c1C(C)(C)C (some centres undefined)
IC50 [3]: 8 µM

CCOCC(O)COc1c(C(C)(C)C)ccc(SC(C)(C)Sc2cc(C(C)(C)C)c(O)c(C(C)(C)C)c2)c1C(C)(C)C (centres undefined)
IC50 [3]: > 50 µM

CC(C)(Sc1cc(C(C)(C)C)c(O)c(C(C)(C)C)c1)Sc1ccc(C(C)(C)C)c(OCCC(=O)O)c1C(C)(C)C
IC50 [3]: 7 µM

CC(=O)OC(CO)COc1c(C(C)(C)C)ccc(SC(C)(C)Sc2cc(C(C)(C)C)c(O)c(C(C)(C)C)c2)c1C(C)(C)C (centres undefined)
IC50 [3]: 33 µM

CC(C)(Sc1cc(C(C)(C)C)c(O)c(C(C)(C)C)c1)Sc1ccc(C(C)(C)C)c(OCC(=O)N[C@@H](CCC(=O)O)C(=O)O)c1C(C)(C)C
IC50 [3]: 75 µM

CC(C)(Sc1cc(C(C)(C)C)c(O)c(C(C)(C)C)c1)Sc1ccc(C(C)(C)C)c(OC[C@H]2OC(O)[C@H](O)[C@@H](O)[C@@H]2O)c1C(C)(C)C (some centres undefined)
Activity (PBMN): Active | inhibition in vivo at 50 mg/kg (Mus musculus [1]): 58% | Activity (Syrian golden hamster [7]): 63 | IC50 [8]: 10 µM | IC50 [2]: 1.9 µM | IC50 [3]: 10 µM | IC50 [4]: 1600 nM | inhibition in vivo at 25 mg/kg (Mus musculus [5]): 29% | Activity (Syrian golden hamster [9]): 9

CC(C)(Sc1cc(C(C)(C)C)c(O)c(C(C)(C)C)c1)Sc1ccc(C(C)(C)C)c(O/C=C/CO)c1C(C)(C)C
IC50 [3]: 55 µM

CC(C)(Sc1cc(C(C)(C)C)c(O)c(C(C)(C)C)c1)Sc1cc(C(C)(C)C)c(OC(=O)CCC(=O)O)c(C(C)(C)C)c1 [SUCCINOBUCOL]
IC50 [3]: 6 µM

CC(C)(Sc1cc(C(C)(C)C)c(O)c(C(C)(C)C)c1)Sc1ccc(C(C)(C)C)c(OCC(CO)CO)c1C(C)(C)C
IC50 [3]: 13 µM

CC(=O)OCC(O)COc1c(C(C)(C)C)ccc(SC(C)(C)Sc2cc(C(C)(C)C)c(O)c(C(C)(C)C)c2)c1C(C)(C)C (centres undefined)
IC50 [3]: 41 µM

C=CC(=O)OCCCCOc1c(C(C)(C)C)ccc(SC(C)(C)Sc2cc(C(C)(C)C)c(O)c(C(C)(C)C)c2)c1C(C)(C)C
IC50 [3]: 75 µM
